Results pooled from the literature.
Target: Cholinesterase (BCHE, Equus caballus, UniProt P81908)
Read-out: enzyme activity
Action: inhibitor

| SMILES | technique | IC50 [µM] |
| --- | --- | --- |
| CCOc1ccc(C=NNC(=S)NCC(=O)c2ccc(Cl)cc2Cl)cc1 | Ellman | 331 |
| CC(C)(C)OC(=O)N1CCN(c2nccc(NCc3ccccc3)n2)CC1 |  | > 100 |
| C#CCN(C)c1nc(NCCCCC2CCN(Cc3ccccc3)CC2)c(C#N)c(-c2ccccc2)c1C#N | Ellman | 0.22 |
| O=C(NCCCNc1c2c(nc3ccccc13)CCCC2)c1ccccc1O | Ellman | 0.129 |
| CC=C1[C@H]2C=C(C)C[C@]1(N)c1cc(CC)c(=O)[nH]c1C2 | Ellman | 60.4 |
| C#CCNc1nc(NCCCCC2CCN(Cc3ccccc3)CC2)c(C#N)cc1C#N | Ellman | 0.511 |
| CCOc1ccc(C=NNC(=S)NCC(=O)c2cccc(C)c2)cc1 | Ellman | 300 |
| CC=C1[C@H]2C=C(C)C[C@]1(N)c1ccc(OC)nc1C2 | Ellman | 904 |
| CCOc1ccc(C=NNC(=S)NCC(=O)c2ccc(-c3ccccc3)cc2)cc1 | Ellman | 501 |
| CC=C1[C@H]2C=C(C)C[C@]1(N)c1cc(C)c(=O)[nH]c1C2 | Ellman | 486 |
| CC(=O)N1CCN(c2nccc(NCCc3ccccc3)n2)CC1 |  | > 100 |
